The nature of data set [1]: Metabolic stability in human liver microsomes assessed as compound remaining at 10 uM after 1 hr by LC/MS/MS analysis. It counts as ADME. Conditions: read-out: Stability. In outline: (§1)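 Prodrug at 10 µM spiked into mouse or human plasma or liver microsomes, incubated at 37 °C on an orbital shaker. Triplicate aliquots taken at 0, 30 and 60 min, quenched with 3 volumes of ice-cold acetonitrile containing losartan internal standard, vortexed, spun 12000 g for 10 min. Parent disappearance followed by LC/MS/MS and reported as % remaining at 1 h.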

Data set [2] in a line: Metabolic stability in mouse plasma assessed as compound remaining at 10 uM after 1 hr by LC/MS/MS analysis. The class given is ADME, cell-free. The following applies: read-out: Stability. In outline: as §1
Data set [3] in a line: Metabolic stability in human plasma assessed as compound remaining at 10 uM after 1 hr by LC/MS/MS analysis. It counts as ADME, cell-free. Conditions: read-out: Stability. In outline:
as §1

The nature of data set [4]: Metabolic stability in mouse liver microsomes assessed as compound remaining at 10 uM after 1 hr by LC/MS/MS analysis. The class given is ADME. The following applies: read-out: Stability. In outline:
as §1

Data set [5] is described as follows: Chemical stability of compound. It counts as physicochemical.
The test system of data set [6] is Plasma. Nature of the data set: Prodrug activation in mouse plasma assessed as 2-phosphonomethylpentanedioic acid formation at 30 mg/kg administered via oral gavage after 30 mins by LC/MS/MS analysis. It counts as organism-based. Conditions: in vivo, 0.5 h. The procedure, abridged:
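Mice given prodrug orally at 30 mg/kg (equivalent of 1), 10 mL/kg volume; blood taken at 30 min, N=3. Plasma extracted with methanol containing 2-PMSA internal standard. Released 1 measured selectively after mild MTBSTFA derivatization (~60 °C, 40 min) by LC/MS/MS. Total prodrug plus metabolites measured separately after n-butanol/3N HCl derivatization (60°C, 30 min), which converts all species to butyl esters of 1.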

Data set [7] relates to Canis familiaris. Nature of the data set: Cmax in beagle dog assessed as 2-phosphonomethylpentanedioic acid at 10 mg/kg administered via oral gavage measured after 30 mins to 8 hrs by LC/MS/MS analysis. The class given is ADME, organism-based, Canis lupus familiaris. More on the design: dose 10 mg/kg, route oral. The following applies: in vivo. In outline: (§2)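 Single beagle dog given oral dose of 10 mg/kg (expressed as equivalent of 1). Jugular venipuncture blood at 0, 30 min, 1, 2, 4, 6, 8 h into potassium oxalate/NaF tubes, kept on wet ice, spun 3000 x g, 4°C, 5 min; plasma frozen at -60 to -80°C. LC/MS/MS. Cmax and Tmax taken as observed values; AUC to last sample by log-linear trapezoidal rule.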

The test system of data set [8] is Canis familiaris. Nature of the data set: Tmax in beagle dog assessed as 2-phosphonomethylpentanedioic acid at 10 mg/kg administered via oral gavage measured after 30 mins to 8 hrs by LC/MS/MS analysis. The class given is ADME, organism-based, Canis lupus familiaris. Conditions: in vivo. In outline:
as §2

Data set [9] relates to Canis familiaris. Nature of the data set: AUC (0 to t) in beagle dog assessed as 2-phosphonomethylpentanedioic acid at 10 mg/kg administered via oral gavage measured after 30 mins to 8 hrs by LC/MS/MS analysis. Conditions: in vivo. More on the design: dose 10 mg/kg, time upper 8 hr, time lower 0.5 hr, route oral. The class given is ADME, organism-based, Canis lupus familiaris. In outline: as §2

The subject of data set [10] is Mus musculus. Nature of the data set: Cmax in mouse assessed as 2-phosphonomethylpentanedioic acid at 30 mg/kg administered via oral gavage measured after 15 mins to 4 hrs by LC/MS/MS analysis. It counts as ADME, organism-based. More on the design: dose 30 mg/kg, route oral. Conditions: in vivo. In outline:
(§3)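 Mice dosed orally at 30 mg/kg (equivalent of 1), 10 mL/kg dosing volume. Cardiac-puncture blood at 0, 15, 30 min, 1, 2, 4 h, n=3 per time point; plasma stored at -80°C. Methanol precipitation with 2-PMSA internal standard, then mild MTBSTFA derivatization (~60 °C, 40 min) so only free 1 is measured by LC/MS/MS. Cmax/Tmax observed; AUC to last sample by log-linear trapezoidal rule.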

The test system of data set [11] is Mus musculus. Nature of the data set: Tmax in mouse assessed as 2-phosphonomethylpentanedioic acid at 30 mg/kg administered via oral gavage measured after 15 mins to 4 hrs by LC/MS/MS analysis. It counts as ADME, organism-based. The following applies: in vivo. In outline:
as §3

Data set [12] concerns Mus musculus. Nature of the data set: AUC (0 to t) in mouse assessed as 2-phosphonomethylpentanedioic acid at 30 mg/kg administered via oral gavage measured after 15 mins to 4 hrs by LC/MS/MS analysis. The class given is ADME, organism-based. On the set-up: time upper 4 hr, dose 30 mg/kg, time lower 0.25 hr, route oral. The following applies: in vivo. The procedure, abridged:
as §3

The nature of data set [13]: Tmax in mouse at 30 mg/kg administered via oral gavage measured after 15 mins to 4 hrs by LC/MS/MS analysis. Conditions: in vivo. The class given is ADME, organism-based. In outline: (§4)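 Mice were dosed by oral gavage at 30 mg/kg (parent-drug equivalent) in 10 mL/kg. Blood was taken by cardiac puncture at 0, 15 and 30 min and 1, 2 and 4 h, n=3 per time point. Plasma was stored at -80 °C and the released parent drug measured by LC/MS/MS. Cmax and Tmax are observed values; AUC is the log-linear trapezoidal AUClast.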

The nature of data set [14]: AUC (0 to t hrs) in mouse at 30 mg/kg administered via oral gavage measured after 15 mins to 4 hrs by LC/MS/MS analysis. It counts as ADME, organism-based. More on the design: time lower 0.25 hr, dose 30 mg/kg, time upper 4 hr, route oral. Conditions: in vivo. The procedure, abridged:
as §4

Data set [15] can be described thus: Cmax in mouse at 10 mg/kg administered via oral gavage measured after 15 mins to 4 hrs by LC/MS/MS analysis. It counts as ADME, organism-based. Conditions: in vivo. More on the design: dose 10 mg/kg, route oral.
Data set [16] can be described thus: AUC (0 to t hrs) in mouse at 10 mg/kg administered via oral gavage measured after 15 mins to 4 hrs by LC/MS/MS analysis. It counts as ADME, organism-based. More on the design: dose 10 mg/kg, time 0.25-4 hr, route oral. Conditions: in vivo.
The subject of data set [17] is Plasma. Nature of the data set: Plasma concentration in rhesus monkey at 10 mg/kg, po measured at 0.25 to 2 hrs post dose. It counts as ADME, organism-based, Macaca mulatta. The following applies: in vivo.
A short description of data set [18]: Cmax in mouse at 30 mg/kg administered via oral gavage measured after 15 mins to 4 hrs by LC/MS/MS analysis. It counts as ADME, organism-based. More on the design: dose 30 mg/kg, route oral. The following applies: in vivo. In outline: as §4

Each structure is given as a SMILES string.

Here are results for 12 molecules from ChEMBL document CHEMBL3792359, “Discovery of Orally Available Prodrugs of the Glutamate Carboxypeptidase II (GCPII) Inhibitor 2-Phosphonomethylpentanedioic Acid (2-PMPA)” (J Med Chem, 2016).

For the molecule `COC(=O)CCC(CP(=O)(OCOC(=O)C(C)(C)C)OCOC(=O)C(C)(C)C)C(=O)OC` (configuration not stated), the remaining at 1 h, 10 µM is 0% in data set [1], 0% in data set [2], 29% in [3] and 0% in data set [4].
Consider `CC(C)OC(=O)OCOP(=O)(CC(CCC(=O)O)C(=O)O)OCOC(=O)OC(C)C` (configuration not stated), for which, in data set [5], the Stability entry is given as “Unstable”.
For the molecule `COC(=O)CCC(CP(=O)(OCOC(=O)OC(C)C)OCOC(=O)OC(C)C)C(=O)OC` (configuration not stated), the remaining at 1 h, 10 µM was determined as 0% in data set [1], 0.1% in data set [2], 0% in data set [3] and 0.1% in data set [4].
As for `CCOC(=O)C(CCC(=O)O)CP(=O)(OCOC(=O)C(C)(C)C)OCOC(=O)C(C)(C)C` (configuration not stated), the remaining at 1 h, 10 µM in [1] is 26%; in [2] it was 3%; in data set [3] it was 61%; in data set [4], 0%. Further, in the data set with Plasma [6], the Drug metabolism worked out at 0.54 µM.
Take `COC(=O)CCC(CP(=O)(O)O)C(=O)OC` (configuration not stated): the remaining at 1 h, 10 µM in [1] was determined as 103%; in [2], 86%; in data set [3] it was 96%; in [4], 101%.
Turning to `CC(C)(C)C(=O)OCOC(=O)C(CCC(=O)O)CP(=O)(OCOC(=O)C(C)(C)C)OCOC(=O)C(C)(C)C` (configuration not stated), the remaining at 1 h, 10 µM in [1] amounted to 0%; in [2], 0%; in data set [3] it was 79%; in data set [4], 0%. Further, in the data set on Plasma [6], the Drug metabolism amounted to 15.8 µM.
On to `CC(C)OC(=O)OCOC(=O)C(CCC(=O)O)CP(=O)(OCOC(=O)OC(C)C)OCOC(=O)OC(C)C` (configuration not stated), for which the remaining at 1 h, 10 µM stood at 0% in data set [1], 0% in [2], 48% in [3] and 0% in data set [4]. Further, the values for the maximum concentration (Cmax) in the data set on Canis familiaris [7] and in the data set on Mus musculus [10] were 51100 nM and 15100 nM, respectively. In addition, the Tmax in the data set on Canis familiaris [8] was 1 h; with Mus musculus [11], 0.5 h. Also, the AUCt was 126 µM·h in the data set on Canis familiaris [9] and 35.9 µM·h in the data set with Mus musculus [12]. In addition, the Drug metabolism in the data set on Plasma [6] stood at 15.66 µM.
`CCOC(=O)C(CCC(=O)O)CP(=O)(OCOC(=O)OC(C)C)OCOC(=O)OC(C)C` (configuration not stated): the remaining at 1 h, 10 µM in data set [1] amounted to 32%; in data set [2], 0%; in data set [3], 80%; in data set [4], 0%. In the data set with Plasma [6], the Drug metabolism amounted to 0.49 µM.
On to `CCOC(=O)CCC(CP(=O)(OCOC(=O)C(C)(C)C)OCOC(=O)C(C)(C)C)C(=O)OCC` (configuration not stated), for which the remaining at 1 h, 10 µM in data set [1] was 0%; in [2], 0%; in [3], 18%; in data set [4], 0%.
For `COC(=O)C(CCC(=O)O)CP(=O)(OCOC(=O)C(C)(C)C)OCOC(=O)C(C)(C)C` (configuration not stated), the remaining at 1 h, 10 µM in data set [1] was 54%; in data set [2], 0%; in data set [3], 82%; in data set [4], 0%. Moreover, the Drug metabolism with Plasma [6] stood at 0.74 µM.
Consider `CCOC(=O)CCC(CP(=O)(O)O)C(=O)OCC` (configuration not stated), for which the remaining at 1 h, 10 µM in data set [1] worked out at 88%; in data set [2] it was 59%; in [3], 73%; in data set [4] it was 83%.
With `O=C(O)CCC(CP(=O)(O)O)C(=O)O` (configuration not stated), the remaining at 1 h, 10 µM was 91% in [1], 85% in data set [2], 83% in [3] and 100% in [4]. The time of peak concentration (Tmax) in [13] was 1 h. For the same molecule, the area under the curve AUC(0-t) in data set [14] came to 1.94 µM·h; in [16], 0.6 µM·h. The results for the Cmax in data set [15] and in data set [18] were 280 nM and 860 nM, respectively. The concentration with Plasma [17] was determined as 180 nM.
